In brackets after ≈: the same amount, converted by molar mass.
How the values were obtained:
Type in all cases: functional
[1] = test system: Staphylococcus aureus; test: Antibacterial activity against Staphylococcus aureus ATCC 25923 assessed as inhibition of bacterial growth after 24 hrs by CLSI protocol based two fold serial dilution method
Procedure, shortened: (§1)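 Two-fold serial broth dilution in 96-well plates following CLSI; MIC (mM) taken as the lowest concentration giving complete growth inhibition; MIC values from three independent experiments.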

[2] = test system: Escherichia coli; test: Antibacterial activity against Escherichia coli assessed as inhibition of bacterial growth after 24 hrs by CLSI protocol based two fold serial dilution method; procedure, shortened: as §1
[3] = test system: Candida parapsilosis; test: Antifungal activity against Candida parapsilosis ATCC 22019 assessed as inhibition of fungal growth after 24 hrs by CLSI protocol based two fold serial dilution method; conditions: Lodderomyces parapsilosis; procedure, shortened: as §1
[4] = test system: Klebsiella pneumoniae; test: Antibacterial activity against Klebsiella pneumoniae assessed as inhibition of bacterial growth after 24 hrs by CLSI protocol based two fold serial dilution method; procedure, shortened: as §1
[5] = test system: Enterococcus faecalis; test: Antibacterial activity against Enterococcus faecalis assessed as inhibition of bacterial growth after 24 hrs by CLSI protocol based two fold serial dilution method; procedure, shortened: as §1
[6] = test system: Escherichia coli; test: Antibacterial activity against Escherichia coli ATCC 25922 assessed as inhibition of bacterial growth after 24 hrs by CLSI protocol based two fold serial dilution method; procedure, shortened: as §1
[7] = test system: Aspergillus fumigatus; test: Antifungal activity against Aspergillus fumigatus assessed as inhibition of fungal growth after 24 hrs by CLSI protocol based two fold serial dilution method; procedure, shortened: as §1
[8] = test system: Acinetobacter baumannii; test: Antibacterial activity against Acinetobacter baumannii assessed as inhibition of bacterial growth after 24 hrs by CLSI protocol based two fold serial dilution method; procedure, shortened: as §1
[9] = test system: Staphylococcus aureus; test: Antibacterial activity against Staphylococcus aureus assessed as inhibition of bacterial growth after 24 hrs by CLSI protocol based two fold serial dilution method; procedure, shortened: as §1
[10] = test system: Candida albicans; test: Antifungal activity against Candida albicans assessed as inhibition of fungal growth after 24 hrs by CLSI protocol based two fold serial dilution method; procedure, shortened: as §1
[11] = test system: Candida tropicalis; test: Antifungal activity against Candida tropicalis assessed as inhibition of fungal growth after 24 hrs by CLSI protocol based two fold serial dilution method; procedure, shortened: as §1
[12] = test system: Pseudomonas aeruginosa; test: Antibacterial activity against Pseudomonas aeruginosa assessed as inhibition of bacterial growth after 24 hrs by CLSI protocol based two fold serial dilution method; procedure, shortened: as §1
[13] = test system: Candida albicans; test: Antifungal activity against Candida albicans ATCC 90023 assessed as inhibition of fungal growth after 24 hrs by CLSI protocol based two fold serial dilution method; procedure, shortened: as §1
[14] = test system: Pseudomonas aeruginosa; test: Antibacterial activity against Pseudomonas aeruginosa ATCC 27853 assessed as inhibition of bacterial growth after 24 hrs by CLSI protocol based two fold serial dilution method; procedure, shortened: as §1
[15] = test system: Staphylococcus aureus; test: Antibacterial activity against Staphylococcus aureus ATCC 29213 assessed as inhibition of bacterial growth after 24 hrs by CLSI protocol based two fold serial dilution method
[16] = test system: Staphylococcus aureus; test: Antibacterial activity against methicillin-resistant Staphylococcus aureus N315 assessed as inhibition of bacterial growth after 24 hrs by CLSI protocol based two fold serial dilution method

SMILES | MIC [1] | MIC [2] | MIC [3] | MIC [4] | MIC [5] | MIC [6] | MIC [7] | MIC [8] | MIC [9] | MIC [10] | MIC [11] | MIC [12] | MIC [13] | MIC [14] | MIC [15] | MIC [16]
CCCCCCCCCCN1CCN(c2cc3c(cc2F)c(=O)c(-c2csc(N)n2)cn3CC)CC1 | 499 µM (≈ 256 µg/mL) | 499 µM (≈ 256 µg/mL) | 249 µM (≈ 128 µg/mL) | 499 µM (≈ 256 µg/mL) | 499 µM (≈ 256 µg/mL) | 499 µM (≈ 256 µg/mL) | 125 µM (≈ 64.2 µg/mL) | 249 µM (≈ 128 µg/mL) | 499 µM (≈ 256 µg/mL) | 997 µM (≈ 512 µg/mL) | 499 µM (≈ 256 µg/mL) | 499 µM (≈ 256 µg/mL) | 997 µM (≈ 512 µg/mL) | 249 µM (≈ 128 µg/mL) | 997 µM (≈ 512 µg/mL) | 997 µM (≈ 512 µg/mL)
CCn1cc(-c2csc(N)n2)c(=O)c2cc(N3CCN(c4cc5c(cc4F)c(=O)c(-c4csc(N)n4)cn5CC)CC3)c(Cl)cc21 | 757 µM (≈ 513 µg/mL) | 189 µM (≈ 128 µg/mL) | 757 µM (≈ 513 µg/mL) | 379 µM (≈ 257 µg/mL) | 757 µM (≈ 513 µg/mL) | 757 µM (≈ 513 µg/mL) | 189 µM (≈ 128 µg/mL) | 757 µM (≈ 513 µg/mL) | 757 µM (≈ 513 µg/mL) | 757 µM (≈ 513 µg/mL) | 757 µM (≈ 513 µg/mL) | 757 µM (≈ 513 µg/mL) | 757 µM (≈ 513 µg/mL) | 757 µM (≈ 513 µg/mL) | 757 µM (≈ 513 µg/mL) | 757 µM (≈ 513 µg/mL)
CCn1cc(-c2csc(N)n2)c(=O)c2cc(N3CCN(CC(C)=O)CC3)c(Cl)cc21 | 288 µM (≈ 128 µg/mL) | 1150 µM (≈ 513 µg/mL) | 288 µM (≈ 128 µg/mL) | 72 µM (≈ 32.1 µg/mL) | 288 µM (≈ 128 µg/mL) | 288 µM (≈ 128 µg/mL) | 575 µM (≈ 256 µg/mL) | 288 µM (≈ 128 µg/mL) | 144 µM (≈ 64.2 µg/mL) | 575 µM (≈ 256 µg/mL) | 288 µM (≈ 128 µg/mL) | 288 µM (≈ 128 µg/mL) | 144 µM (≈ 64.2 µg/mL) | 36 µM (≈ 16.1 µg/mL) | 575 µM (≈ 256 µg/mL) | 72 µM (≈ 32.1 µg/mL)
CCn1cc(-c2csc(N)n2)c(=O)c2cc(F)c(N3CCN(CC(=O)N(CCO)CCO)CC3)cc21 | 8 µM (≈ 4.15 µg/mL) | 62 µM (≈ 32.2 µg/mL) | 31 µM (≈ 16.1 µg/mL) | 62 µM (≈ 32.2 µg/mL) | 15 µM (≈ 7.78 µg/mL) | 15 µM (≈ 7.78 µg/mL) | 15 µM (≈ 7.78 µg/mL) | 62 µM (≈ 32.2 µg/mL) | 124 µM (≈ 64.3 µg/mL) | 62 µM (≈ 32.2 µg/mL) | 62 µM (≈ 32.2 µg/mL) | 62 µM (≈ 32.2 µg/mL) | 8 µM (≈ 4.15 µg/mL) | 62 µM (≈ 32.2 µg/mL) | 62 µM (≈ 32.2 µg/mL) | 62 µM (≈ 32.2 µg/mL)
CCn1cc(-c2csc(N)n2)c(=O)c2cc(F)c(N3CCN(CC(C)O)CC3)cc21 (configuration not stated) | 148 µM (≈ 63.9 µg/mL) | 594 µM (≈ 256 µg/mL) | 148 µM (≈ 63.9 µg/mL) | 9 µM (≈ 3.88 µg/mL) | 297 µM (≈ 128 µg/mL) | 37 µM (≈ 16 µg/mL) | 37 µM (≈ 16 µg/mL) | 19 µM (≈ 8.2 µg/mL) | 37 µM (≈ 16 µg/mL) | 148 µM (≈ 63.9 µg/mL) | 297 µM (≈ 128 µg/mL) | 148 µM (≈ 63.9 µg/mL) | 148 µM (≈ 63.9 µg/mL) | 5 µM (≈ 2.16 µg/mL) | 148 µM (≈ 63.9 µg/mL) | 148 µM (≈ 63.9 µg/mL)
C=CCN1CCN(c2cc3c(cc2F)c(=O)c(-c2csc(N)n2)cn3CC)CC1 | 19 µM (≈ 7.86 µg/mL) | 77 µM (≈ 31.8 µg/mL) | 155 µM (≈ 64.1 µg/mL) | 77 µM (≈ 31.8 µg/mL) | 155 µM (≈ 64.1 µg/mL) | 155 µM (≈ 64.1 µg/mL) | 77 µM (≈ 31.8 µg/mL) | 77 µM (≈ 31.8 µg/mL) | 155 µM (≈ 64.1 µg/mL) | 77 µM (≈ 31.8 µg/mL) | 155 µM (≈ 64.1 µg/mL) | 155 µM (≈ 64.1 µg/mL) | 77 µM (≈ 31.8 µg/mL) | 155 µM (≈ 64.1 µg/mL) | 39 µM (≈ 16.1 µg/mL) | 78 µM (≈ 32.3 µg/mL)
CCn1cc(-c2csc(N)n2)c(=O)c2cc(N3CCNCC3)c(Cl)cc21 | 82 µM (≈ 32 µg/mL) | 329 µM (≈ 128 µg/mL) | 1320 µM (≈ 513 µg/mL) | 164 µM (≈ 63.9 µg/mL) | 329 µM (≈ 128 µg/mL) | 164 µM (≈ 63.9 µg/mL) | 164 µM (≈ 63.9 µg/mL) | 1320 µM (≈ 513 µg/mL) | 82 µM (≈ 32 µg/mL) | 329 µM (≈ 128 µg/mL) | 329 µM (≈ 128 µg/mL) | 41 µM (≈ 16 µg/mL) | 164 µM (≈ 63.9 µg/mL) | 658 µM (≈ 257 µg/mL) | 329 µM (≈ 128 µg/mL) | 658 µM (≈ 257 µg/mL)
CCn1cc(-c2csc(N)n2)c(=O)c2cc(F)c(N3CCN(CC(=O)N(C)C)CC3)cc21 | 17 µM (≈ 7.8 µg/mL) | 140 µM (≈ 64.2 µg/mL) | 279 µM (≈ 128 µg/mL) | 35 µM (≈ 16 µg/mL) | 140 µM (≈ 64.2 µg/mL) | 70 µM (≈ 32.1 µg/mL) | 70 µM (≈ 32.1 µg/mL) | 140 µM (≈ 64.2 µg/mL) | 35 µM (≈ 16 µg/mL) | 70 µM (≈ 32.1 µg/mL) | 70 µM (≈ 32.1 µg/mL) | 279 µM (≈ 128 µg/mL) | 140 µM (≈ 64.2 µg/mL) | 70 µM (≈ 32.1 µg/mL) | 70 µM (≈ 32.1 µg/mL) | 70 µM (≈ 32.1 µg/mL)
CCn1cc(-c2csc(N)n2)c(=O)c2cc(F)c(N3CCN(Cc4ccc(Cl)c(Cl)c4)CC3)cc21 | 241 µM (≈ 128 µg/mL) | 241 µM (≈ 128 µg/mL) | 8 µM (≈ 4.26 µg/mL) | 241 µM (≈ 128 µg/mL) | 30 µM (≈ 16 µg/mL) | 15 µM (≈ 7.99 µg/mL) | 241 µM (≈ 128 µg/mL) | 482 µM (≈ 257 µg/mL) | 482 µM (≈ 257 µg/mL) | 482 µM (≈ 257 µg/mL) | 482 µM (≈ 257 µg/mL) | 482 µM (≈ 257 µg/mL) | 482 µM (≈ 257 µg/mL) | 241 µM (≈ 128 µg/mL) | 241 µM (≈ 128 µg/mL) | 15 µM (≈ 7.99 µg/mL)
CCCCCCCCCCCCN1CCN(c2cc3c(cc2F)c(=O)c(-c2csc(N)n2)cn3CC)CC1 | 946 µM (≈ 513 µg/mL) | 473 µM (≈ 256 µg/mL) | 473 µM (≈ 256 µg/mL) | 946 µM (≈ 513 µg/mL) | 946 µM (≈ 513 µg/mL) | 946 µM (≈ 513 µg/mL) | 473 µM (≈ 256 µg/mL) | 473 µM (≈ 256 µg/mL) | 473 µM (≈ 256 µg/mL) | 473 µM (≈ 256 µg/mL) | 236 µM (≈ 128 µg/mL) | 473 µM (≈ 256 µg/mL) | 946 µM (≈ 513 µg/mL) | 473 µM (≈ 256 µg/mL) | 946 µM (≈ 513 µg/mL) | 946 µM (≈ 513 µg/mL)
CCOC(=O)CN1CCN(c2cc3c(cc2F)c(=O)c(-c2csc(N)n2)cn3CC)CC1 | 17 µM (≈ 7.81 µg/mL) | 279 µM (≈ 128 µg/mL) | 279 µM (≈ 128 µg/mL) | 139 µM (≈ 63.9 µg/mL) | 279 µM (≈ 128 µg/mL) | 558 µM (≈ 256 µg/mL) | 558 µM (≈ 256 µg/mL) | 35 µM (≈ 16.1 µg/mL) | 70 µM (≈ 32.2 µg/mL) | 70 µM (≈ 32.2 µg/mL) | 139 µM (≈ 63.9 µg/mL) | 139 µM (≈ 63.9 µg/mL) | 70 µM (≈ 32.2 µg/mL) | 70 µM (≈ 32.2 µg/mL) | 139 µM (≈ 63.9 µg/mL) | 139 µM (≈ 63.9 µg/mL)
CCn1cc(-c2csc(N)n2)c(=O)c2cc(F)c(N3CCN(Cc4ccc(F)cc4)CC3)cc21 | 133 µM (≈ 64 µg/mL) | 67 µM (≈ 32.3 µg/mL) | 67 µM (≈ 32.3 µg/mL) | 266 µM (≈ 128 µg/mL) | 67 µM (≈ 32.3 µg/mL) | 33 µM (≈ 15.9 µg/mL) | 266 µM (≈ 128 µg/mL) | 266 µM (≈ 128 µg/mL) | 133 µM (≈ 64 µg/mL) | 133 µM (≈ 64 µg/mL) | 133 µM (≈ 64 µg/mL) | 1060 µM (≈ 512 µg/mL) | 17 µM (≈ 8.19 µg/mL) | 67 µM (≈ 32.3 µg/mL) | 532 µM (≈ 256 µg/mL) | 67 µM (≈ 32.3 µg/mL)
